According to ChEMBL document CHEMBL3400028, “Evaluation of Aconitum diterpenoid alkaloids as antiproliferative agents” (2015):

Tests used:
Type in all cases: functional
A549 = assay: Antiproliferative activity against human A549 cells by sulforhodamine B assay
Outline: (§1)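 Cells in RPMI 1640 (25 mM HEPES, 2 mM L-glutamine, 10% heat-inactivated FBS, antibiotics) at 37 °C, 5% CO2. Seeded at 3–5 × 10³/well with graded concentrations, paclitaxel as assay control, for 72 h. TCA-fixed, stained with 0.04% SRB, dye dissolved in 10 mM Tris, A515 read. GI50 is the concentration halving absorbance versus untreated cells; three or more experiments.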

DU-145 = assay: Antiproliferative activity against human DU145 cells by sulforhodamine B assay; outline: as §1
KB = assay: Antiproliferative activity against human KB cells by sulforhodamine B assay; outline: as §1
[1] = Antiproliferative activity against multidrug-resistant P-gp expressing human KBVIN cells by sulforhodamine B assay
Outline: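 Vincristine-resistant KB subline kept in 100 nM vincristine, then grown 7–10 days without it before testing. RPMI 1640 with 10% FBS, 37 °C, 5% CO2. 3–5 × 10³ cells/well exposed 72 h to a concentration series, paclitaxel as assay control. SRB staining after TCA fixation, A515 read. GI50 is the 50% absorbance reduction versus untreated cells; three or more experiments.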

[2] = Selectivity ratio of GI50 for human KB cells to GI50 for multidrug-resistant P-gp expressing human KBVIN cells
Outline: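 Ratio of GI50 in parental KB to GI50 in P-gp-overexpressing KB-VIN. […] KB-VIN cells were grown 7–10 days without vincristine before the assay.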

GI50 (A549) [µM]	GI50 (DU-145) [µM]	GI50 (KB) [µM]	SMILES	GI50 [1] [µM]	RatioGI50 [2]
6.8	7.7	8.9	C=C1[C@H]2C[C@@H]3C4N5C[C@]6(C)CCC[C@@]47[C@@H]6[C@@]5(O)C[C@]3([C@@H]1O)[C@H]7[C@H]2OC(=O)c1cccc(C(F)(F)F)c1	6.2	1.5
> 20	> 20	> 20	C=C1[C@H]2C[C@H]3C4N5C[C@]6(C)CCC[C@]47[C@H]([C@H]2O)C3(C[C@]5(OC(=O)c2ccc(OC)cc2)[C@H]67)[C@@H]1O	> 20	>20
5.5	6.2	4.1	C=C1[C@H]2C[C@@H]3C4N5C[C@]6(C)CCC[C@@]47[C@@H]6[C@@H]5C[C@]3([C@@H]1OC(=O)/C=C/c1cccc(C(F)(F)F)c1)[C@H]7[C@H]2OC(=O)/C=C/c1cccc(C(F)(F)F)c1	3.1	1.3
10	10	10	C=C1[C@H]2C[C@@H]3C4N5C[C@]6(C)CCC[C@@]47[C@@H]6[C@@H]5C[C@]3([C@@H]1O)[C@H]7[C@H]2OC(=O)c1ccc([N+](=O)[O-])cc1	10	10
> 20	> 20	> 20	C=C1[C@H]2C[C@@H]3C4N5C[C@]6(C)CCC[C@@]47[C@@H]6[C@@]5(O)C[C@]3([C@@H]1O)[C@H]7[C@H]2OC(=O)C(C)(C)C	> 20	>20
10	10	10	C=C1[C@H]2C[C@H]3C4N5C[C@]6(C)CCC[C@]47[C@H]([C@H]2OC(=O)c2ccccc2)C3(C[C@]5(OC(=O)c2ccccc2)[C@H]67)[C@@H]1O	10	10
> 20	> 20	> 20	C=C1[C@H]2C[C@@H]3C4N5C[C@]6(C)CCC[C@@]47[C@@H]6[C@@]5(OC(=O)c4ccc([N+](=O)[O-])cc4)C[C@]3([C@@H]1OC(=O)c1ccc([N+](=O)[O-])cc1)[C@H]7[C@H]2O	> 20	>20
> 20	> 20	> 20	C=C1[C@H]2C[C@@H]3C4N5C[C@]6(C)CCC[C@@]47[C@@H]6[C@@]5(OC(=O)c4cccc(C(F)(F)F)c4)C[C@]3([C@@H]1O)[C@H]7[C@H]2OC(=O)c1cccc(C(F)(F)F)c1	> 20	>20
8.1	6.8	5.2	C=C1[C@H]2C[C@@H]3C4N5C[C@]6(C)CCC[C@@]47[C@@H]6[C@@H]5C[C@]3([C@@H]1OC(=O)c1ccc(F)cc1)[C@H]7[C@H]2OC(=O)c1ccc(F)cc1	7.1	0.73
> 20	> 20	> 20	C=C1[C@H]2C[C@@H]3C4N5C[C@]6(C)CCC[C@@]47[C@@H]6[C@@]5(O)C[C@]3([C@@H]1OC(=O)c1cccnc1)[C@H]7[C@H]2O	> 20	>20
> 20	> 20	> 20	C=C1[C@H]2C[C@@H]3C4N5C[C@]6(C)CCC[C@@]47[C@@H]6[C@@H]5C[C@]3([C@@H]1O)[C@H]7[C@H]2OC(=O)c1ccc(F)cc1	> 20	>20
> 20	> 20	> 20	C=C1[C@H]2C[C@H]3C4N5C[C@]6(C)CCC[C@]47[C@H]([C@H]2O)C3(C[C@]5(OC(=O)c2ccccc2)[C@H]67)[C@@H]1O	> 20	>20
> 20	> 20	> 20	CC1[C@H]2C[C@@H]3C4N5C[C@]6(C)CCC[C@@]47[C@@H]6[C@@]5(O)C[C@]3([C@@H]1O)[C@H]7[C@H]2O (stereo not given in full)	> 20	>20
10	10	10	C=C1[C@H]2C[C@H]3C4N5C[C@]6(C)CCC[C@]47[C@H]([C@H]2OC(=O)c2ccc(OC)cc2)C3(C[C@]5(O)[C@H]67)[C@@H]1O	10	10
> 20	> 20	> 20	C=C1[C@H]2C[C@@H]3C4N5C[C@]6(C)CCC[C@@]47[C@@H]6[C@@]5(O)C[C@]3([C@@H]1OC(=O)CC)[C@H]7[C@H]2OC(=O)CC	> 20	>20

Further lines, the molecule ahead of its results:

SMILES	GI50 (A549) [µM]	GI50 (DU-145) [µM]	GI50 (KB) [µM]	GI50 [1] [µM]	RatioGI50 [2]
CCN1C[C@]2(COC)[C@H](O)C[C@H](OC)[C@@]34[C@@H]5C[C@@]6(O)[C@H](OC(=O)c7ccccc7)[C@@H]5[C@@](OC(C)=O)([C@@H]([C@H](OC)[C@H]23)[C@@H]14)[C@@H](O)[C@@H]6OC [ACONITINE]	> 20	> 20	> 20	> 20	>20
C=C1[C@H]2C[C@@]3([C@@H]1OC(=O)c1ccccc1)[C@@H](C[C@@H]2OC(=O)c1ccccc1)[C@@]12C4[C@@H]3C[C@@H]1[C@@](C)(CC[C@@H]2O)CN4CC	> 20	> 20	> 20	> 20	>20
C=C1[C@H]2C[C@@]3(C4C[C@@H]5C6(C)CCC7O[C@H]6N(CC)C4C75[C@@H]3C[C@@H]2OC(C)=O)[C@@H]1OC(C)=O	> 20	> 20	> 20	> 20	>20
CCN1C[C@]2(COC)[C@H](O)C[C@H](OC(C)=O)[C@]34C1[C@@](O)([C@@H](OC)[C@H]23)[C@@]1(O)C[C@H](OC)[C@H]2C[C@@H]4[C@@H]1[C@H]2OC(C)=O	> 20	> 20	> 20	> 20	>20
CCN1C[C@]2(COC)CC[C@H](OC(=O)c3ccc([N+](=O)[O-])cc3)[C@]34C1[C@@](O)([C@@H](OC)[C@H]23)[C@@]1(O)C[C@H](OC)[C@H]2C[C@@H]4[C@@H]1[C@H]2O	> 20	> 20	> 20	> 20	>20
CCN1C[C@]2(COC)[C@H](O)C[C@H](O)[C@]34C1[C@@](O)([C@@H](O)[C@H]23)[C@@]1(O)C[C@H](OC)[C@H]2C[C@@H]4[C@@H]1[C@H]2O	> 20	> 20	> 20	> 20	>20
CCN1C[C@]2(COC)CC[C@H](OC(=O)c3ccc([N+](=O)[O-])cc3)[C@]34C1[C@@](O)([C@@H](OC)[C@H]23)[C@@]1(O)C[C@H](OC)[C@H]2C[C@@H]4[C@@H]1[C@H]2OC(=O)c1ccc([N+](=O)[O-])cc1	> 20	> 20	> 20	> 20	>20
COC[C@]12CN(C)C3C4[C@H](OC)[C@H]1[C@@]3([C@@H](OC)C[C@H]2O)[C@@H]1C[C@@]2(O)[C@H](OC(=O)c3ccccc3)[C@@H]1[C@]4(OC)[C@@H](O)[C@@H]2OC [HOKBUSINE A]	> 20	> 20	> 20	> 20	>20
C=C1[C@H]2C[C@@]3([C@@H]1OC(C)=O)[C@@H](C[C@@H]2OC(C)=O)[C@@]12C4[C@@H]3C[C@@H]1[C@@](C)(CC[C@@H]2O)CN4CC	> 20	> 20	> 20	> 20	>20
C=C1[C@H]2C[C@@H]3C4N5C[C@]6(C)CCC[C@@]47[C@@H]6[C@@]5(OC(=O)c4ccc([N+](=O)[O-])cc4)C[C@]3([C@@H]1OC(=O)c1ccc([N+](=O)[O-])cc1)[C@H]7[C@H]2OC(=O)c1ccc([N+](=O)[O-])cc1	> 20	> 20	> 20	> 20	>20
C=C1[C@H]2C[C@@]3([C@@H]1OC(C)=O)[C@@H](C[C@@H]2O)[C@@]12C4[C@@H]3C[C@@H]1[C@@](C)(CC[C@@H]2O)CN4CC	> 20	> 20	> 20	> 20	>20
C=C1[C@H]2C[C@@H]3C4N(C(=O)/C=C/c5ccccc5)C[C@]5(C)CCC[C@@]46[C@@H]5C(=O)C[C@]3([C@@H]1O)[C@H]6[C@H]2O (stereo not given in full)	> 20	> 20	> 20	> 20	>20
C=C1[C@H]2C[C@H]3C4N5C[C@]6(C)CCC[C@]47[C@H]([C@H]2O)C3(CC5[C@H]67)[C@@H]1O [KOBUSINE]	> 20	> 20	> 20	> 20	>20
C=C1[C@@H](O)[C@]23C[C@@H]1[C@@H](OC(=O)c1ccc(OC)cc1)C[C@H]2[C@@]12C4C3C[C@@H]1[C@@](C)(CC[C@H]2O)CN4CC	> 20	> 20	> 20	> 20	>20
